SMILES strings stand for the structures. Among all 190,000 compounds or so, about 1,300 (0.68%) were called active. The entries come from a sample that favours actives as a whole. Unmarked numbers belong to inactive results.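 How the source made its calls: active means primary screen inhibition at 20 µM above a set limit (cut at about 50% in these data); inactive means the rest.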

Among the data in PubChem BioAssay AID1217 (Sanford-Burnham Center for Chemical Genomics, 2008) are inhibition values, retold here.

This assay relates to diaphorase (Clostridium kluyveri). In words: diaphorase inhibitors and chemical oxidizers, primary screen, counter-screen for diaphorase-coupled primary assays, biochemical, uHTS, resorufin fluorescence (AID 1217).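 Further: plate controls were DMSO with full reaction for no effect and wells lacking NADH for full effect.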 The conditions noted are these: diaphorase resazurin-to-resorufin fluorescence, NADH, 16 min; at 20 µM; active compounds read high. The gist of the method:
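Assay system: diaphorase enzyme from Clostridium kluyveri; Input: enzyme working solution with 0.14 U/mL diaphorase; Timing: 16 min at room temperature; Technique: resorufin fluorescence, excitation 544 nm, emission 590 nm; Benchmarks: positive control minus NADH, DMSO neutral control.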
(The purpose of a counterscreen is to sort out artefacts and off-target activity.)
In the case of `COc1cccc(N2C(=O)NC(=O)/C(=C\c3ccc([N+](=O)[O-])s3)C2=O)c1`, the inhibition is 27.2%.
On to `COc1ccc(-c2nn(CCC#N)cc2C(=O)O)cc1`, for which the inhibition was 0.1%.
As to `O=C1N=c2ccccc2=C/C1=C\c1c(O)[nH]c(=S)[nH]c1=O`, the inhibition was 20%.
As for `COc1ccccc1N=C1SCCCN1C`, the inhibition was 7.6%.
Take `Cc1ccc2c(c1)=C/C(=C\c1c(O)[nH]c(=O)[nH]c1=O)C(=O)N=2`: the inhibition was 65.8% (active).
Consider `CN(C)c1nc(N(C)C)nc(N(C#N)CCCl)n1`, for which the inhibition was -15.8%.
For `O=C(Cc1ccccc1)N1CCN(C2CCCCCC2)CC1`, the inhibition is 19.6%.
With `COc1ccc(NC(=O)c2cn(CCC#N)nc2-c2ccc([N+](=O)[O-])cc2)cc1`, the inhibition was 1.1%.
As to `COc1ccccc1N=Nc1c(O)[nH]c(=S)[nH]c1=O`, the inhibition was 51.2% (active).
In the case of `COc1ccccc1-n1c(O)c(C=NC2CC2)c(=O)[nH]c1=O`, the inhibition was 7.4%.

Broadly, the inhibition is the drop in the measured response relative to a control, in per cent.
